In PMC4836853 (Arteriosclerosis, thrombosis, and vascular biology, 2016):
Entries after “also recorded” stand apart in the source; their conditions may differ. Read-outs that look alike come from different tables or passages of the source. One block for each compound: values may come before it. Peptide text beside a SMILES is read from it. * marks the point of attachment. Palmitoyl = CCCCCCCCCCCCCCCC(=O)*

Columns and labels:
PAR1 [1] = molecular target: T1, PAR1 (Homo sapiens, UniProt P25116); conditions: cited from earlier work
T1 sequence (P25116 22-425): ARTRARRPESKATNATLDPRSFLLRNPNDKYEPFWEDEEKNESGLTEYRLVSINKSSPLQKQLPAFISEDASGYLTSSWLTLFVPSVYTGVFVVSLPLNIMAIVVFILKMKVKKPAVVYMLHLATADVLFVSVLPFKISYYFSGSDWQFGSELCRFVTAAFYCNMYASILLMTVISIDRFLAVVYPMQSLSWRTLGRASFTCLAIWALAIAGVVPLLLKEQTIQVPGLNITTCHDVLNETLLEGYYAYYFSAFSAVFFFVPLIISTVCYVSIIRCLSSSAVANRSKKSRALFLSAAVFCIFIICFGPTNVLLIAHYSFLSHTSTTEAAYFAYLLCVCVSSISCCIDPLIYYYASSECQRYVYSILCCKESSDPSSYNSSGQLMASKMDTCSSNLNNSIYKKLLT

PAR1 [2] = molecular target: T1, PAR1; test: Ex vivo platelet aggregation to PAR1 agonist SFLLRN; type: in vivo; conditions: for inhibition at 2 mg/kg: read-out: inhibition of final aggregation to 8 μmol/L SFLLRN, 2 mg/kg
[3] = Pharmacokinetics of PZ-128 in plasma and urine after 1 to 2 hours iv infusion; type: in vivo, human
[4] = Safety, tolerability and hemostasis parameters in phase 1 subjects; type: in vivo, human
Method in brief: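 Single ascending IV doses went to subjects with CAD or multiple CAD risk factors. Cohorts of 0.01–2 mg/kg received 1-h infusions; a final 0.5 mg/kg cohort received a 2-h infusion after antiallergic premedication. Assessments were at baseline, 0.5, 1, 2, 6 and 24 h, and 7–10 days. APTT, INR, ACT and bleeding time were regressed on dose using repeated-measures mixed-effects models with Bonferroni post hoc correction.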

PAR1 [5] = molecular target: T1, PAR1; conditions: cited from earlier work; remark: listed apart in the source

SMILES: CCOc1cc2c(c(F)c1OCC)C(=N)N(CC(=O)c1cc(N3CCOCC3)c(OC)c(C(C)(C)C)c1)C2 [atopaxar]
time to maximal platelet inhibition after the loading dose (PAR1 [1]; LANCELOT-ACS subjects): 6 h
QTc interval (PAR1 [1]; higher dose levels): prolongation of the QTc interval was observed in some individuals

inhibition at 2 mg/kg (PAR1 [2]; 1 to 2-hour time points): 96 to 98%
inhibition at 2 mg/kg (PAR1 [2]; 6 to 192-hour time points): 15 to 21%
inhibition at 0.3 mg/kg (PAR1 [2]; read-out: mean inhibition of platelet aggregation (final), 8 μmol/L SFLLRN, 0.3 mg/kg, 30 minutes to 6 hours): 20 to 40%
inhibition at 0.5 mg/kg (PAR1 [2]; read-out: mean inhibition of platelet aggregation (final), 8 μmol/L SFLLRN, 0.5 mg/kg, 30 minutes to 6 hours): 40 to 60%
Cmax ([3]; human, plasma, intravenous): 4700 to 21500 nM
Vd ([3]; human, plasma, intravenous): 0.11 to 0.17 L/kg
Cmax ([3]; human, plasma, intravenous, 0.5 mg/kg): 1800 to 2700 nM
half-life ([3]; human, plasma, iv): 1.3 to 1.8 h
level at time molar ([3]; human, plasma, iv): 1000 to 3000 nM
level at time molar at 6 h ([3]; human, plasma, iv, 0.5 mg/kg): < 500 nM
peak plasma drug levels, 2-mg/kg versus 1-mg/kg cohort ([3]; in vivo): 2 fold
SMILES: CCCCCCCCCCCCCCCC(=O)N[C@@H](CCCCN)C(=O)N[C@@H](CCCCN)C(=O)N[C@@H](CO)C(=O)N[C@@H](CCCNC(=N)N)C(=O)N[C@@H](C)C(=O)N[C@@H](CC(C)C)C(=O)N[C@@H](Cc1ccccc1)C(N)=O [PZ-128] (Palmitoyl-KKSRALF-NH2)
drug in plasma at 24 to 192 hours ([3]; all subjects): undetectable; also recorded: no detectable drug
PZ-128 in urine ([3]; any time point, all subjects): nondetectable; also recorded: little or no PZ-128 detected; also recorded: not renally cleared
tolerability / allergic response ([4]; 0.5 mg/kg, 2-hour infusion, antiallergic premedication): none of these subjects had an allergic response; also recorded: appeared to be well tolerated
tolerability ([4]; 0.01-, 0.03-, 0.1-, and 0.3-mg/kg, 1-hour intravenous infusion): well tolerated
transient tingling or numb sensation in the skin ([4]; 0.5–2 mg/kg): commonly reported
subjects with no hemodynamic effects ([4]; 2-mg/kg dose over the 1-hour infusion): 50%
effects on coagulation, hemostasis parameters, or bleeding ([4]; any dose): No significant effects
heart rate, ECG parameters (RR, PR, QRS, QT, QTc, QTd) or pulmonary function ([4]; any dose): no significant changes
most important adverse event ([4]; highest doses (1–2 mg/kg), 1-hour infusion): acute allergic reactions
clinical chemistry, hematology, urinalysis ([4]; human, in vivo): not significantly affected

SMILES: CCOC(=O)N[C@@H]1CC[C@@H]2[C@@H](C1)C[C@H]1C(=O)O[C@H](C)[C@H]1[C@H]2/C=C/c1ccc(-c2cccc(F)c2)cn1 [Vorapaxar, vorapaxar]
inhibition of SFLLRN-induced aggregation at 2 hours (PAR1 [5]; 40-mg loading dose (≈0.4 mg/kg)): ≥ 80%
inhibition of SFLLRN-induced aggregation at 30 minutes (PAR1 [5]; 40-mg oral loading dose): no appreciable inhibition
